Legend:
[1] = system: Human immunodeficiency virus 1; test: Antiviral activity against vesicular stomatitis virus G-pseudotyped Human immunodeficiency virus 1 NL4-3 infected in human MT2 cells assessed as inhibition of viral replication after 48 hrs by luciferase activity reporter gene assay; format: functional, organism-based
How it was run: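 Pseudovirus made by Ca3(PO4)2 co-transfection of 293 cells with env-deficient pNL4-3.luc.R−E− and VSV-G plasmid; supernatant harvested 48 h, 0.45 μm filtered. MT-2 cells (1.2×10⁵/well) pre-incubated with compound 15 min, then infected; solvent-only control. After 48 h cells lysed and luciferase measured; EC50 from dose-dependent inhibition, averaged from at least two experiments.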

[2] = system: Human immunodeficiency virus 1; test: Antiviral activity against Human immunodeficiency virus 1 NL4-3 infected in human TZM-bl cells assessed as reduction in relative luminescence units after 48 hrs by luciferase reporter gene assay; format: functional, organism-based; conditions: Human immunodeficiency virus 1, NL4-3, TZM-bl
[3] = system: Human immunodeficiency virus 1; test: Antiviral activity against Human immunodeficiency virus 1 NL4-3 harboring reverse transcriptase K101E mutant infected in human TZM-bl cells assessed as reduction in relative luminescence units after 48 hrs by luciferase reporter gene assay; format: functional, organism-based; conditions: Human immunodeficiency virus 1, NL4-3, TZM-bl
[4] = system: Human immunodeficiency virus 1; test: Antiviral activity against NNRTI-resistant Human immunodeficiency virus 1 RTMDR infected in human TZM-bl cells assessed as reduction in relative luminescence units after 48 hrs by luciferase reporter gene assay; format: functional, organism-based
[5] = system: Human immunodeficiency virus 1; test: Antiviral activity against NRTI-resistant Human immunodeficiency virus 1 7324-1 harboring reverse transcriptase M41L, D67N, K70R, T215F, K219E and T69N mutant infected in human TZM-bl cells assessed as reduction in relative luminescence units after 48 hrs by luciferase reporter gene assay; format: functional, organism-based; conditions: Human immunodeficiency virus 1, 7324-1, TZM-bl
How it was run: (§1)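 Panel of eleven NRTI-resistant strains from the NIH Reagent Program plus wild-type NL4-3; highest concentration tested 40,000 nM. EC50 = concentration inhibiting HIV by 50%, averaged from at least two separate experiments.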

[6] = system: Human immunodeficiency virus 1; test: Antiviral activity against NRTI-resistant Human immunodeficiency virus 1 7324-4 harboring reverse transcriptase M41L, K70R, T215F and K219E mutant infected in human TZM-bl cells assessed as reduction in relative luminescence units after 48 hrs by luciferase reporter gene assay; format: functional, organism-based; conditions: Human immunodeficiency virus 1, 7324-4, TZM-bl; how it was run: as §1
[7] = system: Human immunodeficiency virus 1; test: (§2) Antiviral activity against NRTI-resistant Human immunodeficiency virus 1 10076-4 harboring reverse transcriptase M41L, T215Y and M184V mutant infected in human TZM-bl cells assessed as reduction in relative luminescence units after 48 hrs by luciferase reporter gene assay; format: functional, organism-based; conditions: Human immunodeficiency virus 1, 10076-4, TZM-bl; how it was run: as §1
[8] = system: Human immunodeficiency virus 1; test: Antiviral activity against NRTI-resistant Human immunodeficiency virus 1 7295-1 harboring reverse transcriptase D67N, K70R, T215F, K219Q, M184V and T69N mutant infected in human TZM-bl cells assessed as reduction in relative luminescence units after 48 hrs by luciferase reporter gene assay; format: functional, organism-based; conditions: Human immunodeficiency virus 1, 7295-1, TZM-bl; how it was run: as §1
[9] = system: Human immunodeficiency virus 1; test: as §2, with “4755-5” for “10076-4”, “D67N, L210W, T215Y, M184V, T69D, E44D” for “T215Y”, “V118I” for “M184V”; format: functional, organism-based; conditions: Human immunodeficiency virus 1, 4755-5, TZM-bl; how it was run: as §1
[10] = system: Human immunodeficiency virus 1; test: Antiviral activity against NRTI-resistant Human immunodeficiency virus 1 6463-13 harboring reverse transcriptase M41L, D67N, L210W, T215Y, M184V and V118I mutant infected in human TZM-bl cells assessed as reduction in relative luminescence units after 48 hrs by luciferase reporter gene assay; format: functional, organism-based; conditions: Human immunodeficiency virus 1, 6463-13, TZM-bl; how it was run: as §1
[11] = system: Human immunodeficiency virus 1; test: Antiviral activity against NRTI-resistant Human immunodeficiency virus 1 7303-3 harboring reverse transcriptase M41L, D67N, L210W, T215Y, T69D, E44D and V118I mutant infected in human TZM-bl cells assessed as reduction in relative luminescence units after 48 hrs by luciferase reporter gene assay; format: functional, organism-based; conditions: Human immunodeficiency virus 1, 7303-3, TZM-bl; how it was run: as §1
[12] = system: Human immunodeficiency virus 1; test: Antiviral activity against NRTI-resistant Human immunodeficiency virus 1 1617-1 harboring reverse transcriptase K70G, M184V, T69K, V75I, F77L, F116Y and Q151M mutant infected in human TZM-bl cells assessed as reduction in relative luminescence units after 48 hrs by luciferase reporter gene assay; format: functional, organism-based; conditions: Human immunodeficiency virus 1, 1617-1, TZM-bl; how it was run: as §1
[13] = system: Human immunodeficiency virus 1; test: Antiviral activity against NRTI-resistant Human immunodeficiency virus 1 35764-2 harboring reverse transcriptase V75I, F77L, F116Y and Q151M mutant infected in human TZM-bl cells assessed as reduction in relative luminescence units after 48 hrs by luciferase reporter gene assay; format: functional, organism-based; conditions: Human immunodeficiency virus 1, 35764-2, TZM-bl; how it was run: as §1
[14] = system: Human immunodeficiency virus 1; test: Antiviral activity against NRTI-resistant Human immunodeficiency virus 1 29129-2 harboring reverse transcriptase M41L, D67N, L210W, T215Y and M184V mutant infected in human TZM-bl cells assessed as reduction in relative luminescence units after 48 hrs by luciferase reporter gene assay; format: functional, organism-based; conditions: Human immunodeficiency virus 1, 29129-2, TZM-bl; how it was run: as §1
[15] = system: Human immunodeficiency virus 1; test: Antiviral activity against NRTI-resistant Human immunodeficiency virus 1 56252-1 harboring reverse transcriptase K70R, V75I, F77L, F116Y, Q151M and K65R mutant infected in human TZM-bl cells assessed as reduction in relative luminescence units after 48 hrs by luciferase reporter gene assay; format: functional, organism-based; conditions: Human immunodeficiency virus 1, 56252-1, TZM-bl; how it was run: as §1
[16] = system: Human immunodeficiency virus 1; test: Antiviral activity against […] infected in human TZM-bl cells assessed as reduction in relative luminescence units after 48 hrs by luciferase reporter gene assay; format: functional, organism-based; conditions: Human immunodeficiency virus 1, NL4-3, TZM-bl; how it was run: as §1
[17] = Cytotoxicity activity against human TZM-bl by CellTiter-Glo luminescent cell viability assay; format: cell-based
How it was run: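 Viable TZM-bl cells (HeLa-derived) quantified by luminescent ATP read-out after exposure to compound, tested up to a top concentration of 140 μM. IC50 taken as the concentration that inhibits cell growth by 50%, averaged from at least three separate experiments.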

HepG2 = test: Cytotoxicity activity against human HepG2 by CellTiter-Glo luminescent cell viability assay; format: cell-based
How it was run: (§3)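 CellTiter-Glo luminescent viability assay quantifying ATP in metabolically active cells; PBMC were PHA-activated. Highest concentration tested 140 μM. IC50 = concentration inhibiting cell growth by 50%, averaged from at least three separate experiments.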

HEK-293T = test: Cytotoxicity activity against human 293T by CellTiter-Glo luminescent cell viability assay; format: cell-based; how it was run: as §3
MT4 = test: Cytotoxicity activity against human MT4 by CellTiter-Glo luminescent cell viability assay; format: cell-based; how it was run: as §3
[18] = Cytotoxicity activity against human ACH2 by CellTiter-Glo luminescent cell viability assay; conditions: ACH-2; how it was run: as §3
PBMC = test: Cytotoxicity activity against human PBMC by CellTiter-Glo luminescent cell viability assay; format: cell-based; how it was run: as §3

[N-]=[N+]=N[C@]1(CO)O[C@@H](n2ccc(N)nc2=O)[C@@H](F)[C@@H]1O
EC50 ([1]; mt2): 0.13 nM
EC50 [2]: 0.086 nM
EC50 [3]: 0.15 nM
EC50 [4]: 0.11 nM
EC50 [5]: 0.595 nM
EC50 [6]: 0.735 nM
EC50 [7]: > 40000 nM
EC50 [8]: > 40000 nM
EC50 [9]: > 40000 nM
EC50 [10]: > 40000 nM
EC50 [11]: 0.56 nM
EC50 [12]: 32.2 nM
EC50 [13]: 0.42 nM
EC50 [14]: > 40000 nM
EC50 [15]: 0.525 nM
EC50 [16]: 0.318 nM
IC50 [17]: > 140000 nM
IC50 (HepG2): > 140000 nM
IC50 (HEK-293T): > 140000 nM
IC50 (MT4): 120 nM
IC50 [18]: 110 nM
IC50 (PBMC): 150 nM

[N-]=[N+]=N[C@]1(CO)O[C@@H](n2ccc(N)nc2=O)[C@@H](F)[C@@H]1O [RO-0622]
EC50 ([1]; mt2): 0.3 nM

Cc1cn([C@H]2C[C@H](N=[N+]=[N-])[C@@H](CO)O2)c(=O)[nH]c1=O [ZIDOVUDINE]
EC50 ([1]; Human immunodeficiency virus 1, NL4-3, MT2, 48 h): 47 nM
